Source: ChEMBL document CHEMBL3352006, “Further evaluation of novel structural modifications to scaffolds that engender PLD isoform selective inhibition” (Bioorg Med Chem Lett, 2014)

What was measured:
[1] = molecular target: T1, Phospholipase D1 (Homo sapiens, UniProt Q13393); test: Inhibition of PLD1 (unknown origin) expressed in human Calu1 cells by cell-based assay; design: species or system Calu-1
T1 sequence (Q13393 whole entry): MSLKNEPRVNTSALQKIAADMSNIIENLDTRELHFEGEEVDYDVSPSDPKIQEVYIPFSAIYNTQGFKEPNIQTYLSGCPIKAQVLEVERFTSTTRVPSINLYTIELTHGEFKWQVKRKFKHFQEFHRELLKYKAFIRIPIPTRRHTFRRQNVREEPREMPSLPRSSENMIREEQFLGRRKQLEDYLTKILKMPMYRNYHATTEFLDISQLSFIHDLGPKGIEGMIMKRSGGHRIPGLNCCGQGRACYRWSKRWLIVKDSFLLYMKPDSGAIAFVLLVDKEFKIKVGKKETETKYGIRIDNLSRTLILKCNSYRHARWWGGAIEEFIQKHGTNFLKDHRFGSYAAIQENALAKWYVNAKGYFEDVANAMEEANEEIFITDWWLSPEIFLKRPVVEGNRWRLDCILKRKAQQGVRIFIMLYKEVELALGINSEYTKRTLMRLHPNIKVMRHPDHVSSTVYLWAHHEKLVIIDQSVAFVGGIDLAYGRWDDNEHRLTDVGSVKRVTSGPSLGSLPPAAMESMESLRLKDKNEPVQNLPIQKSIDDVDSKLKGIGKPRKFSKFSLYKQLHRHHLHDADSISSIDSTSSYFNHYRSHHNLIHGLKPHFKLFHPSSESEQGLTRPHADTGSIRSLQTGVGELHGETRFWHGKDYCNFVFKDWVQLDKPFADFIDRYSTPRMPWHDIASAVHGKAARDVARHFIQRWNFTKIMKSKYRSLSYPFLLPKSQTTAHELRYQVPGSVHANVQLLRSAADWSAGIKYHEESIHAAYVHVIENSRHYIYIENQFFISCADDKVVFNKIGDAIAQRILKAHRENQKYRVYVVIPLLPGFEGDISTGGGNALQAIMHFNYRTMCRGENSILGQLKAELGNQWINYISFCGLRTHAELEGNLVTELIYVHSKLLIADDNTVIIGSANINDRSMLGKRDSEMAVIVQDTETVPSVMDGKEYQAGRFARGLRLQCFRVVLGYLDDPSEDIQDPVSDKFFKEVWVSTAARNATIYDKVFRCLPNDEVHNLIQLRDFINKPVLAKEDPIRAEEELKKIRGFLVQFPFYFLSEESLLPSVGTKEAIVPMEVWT

[2] = system: Calu-1; test: Selectivity ratio of IC50 for PLD2 (unknown origin) expressed in HEK293-gfp cells to IC50 for PLD1 (unknown origin) expressed in human Calu1 cells; assay type: cell-based
Procedure, shortened: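 Both IC50s come from cellular assays. PLD1 was measured in Calu-1 cells and PLD2 in HEK293-gfp PLD2 cells. Each IC50 was determined in triplicate. The value is the PLD2 IC50 divided by the PLD1 IC50.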

[3] = molecular target: D(2) dopamine receptor (Homo sapiens, UniProt P14416); test: Inhibition of dopamine D2 receptor (unknown origin)
[4] = molecular target: Phospholipase D2 (Homo sapiens, UniProt O14939); test: Inhibition of PLD2 (unknown origin) expressed in HEK293-gfp cells by cell-based assay
Procedure, shortened: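 Cellular assay in HEK293-gfp PLD2 cells; each IC50 determined in triplicate.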

[5] = system: Calu-1; test: Selectivity ratio of IC50 for PLD1 (unknown origin) expressed in human Calu1 cells to IC50 for PLD2 (unknown origin) expressed in HEK293-gfp cells; assay type: cell-based

Sequence of Phospholipase D2 (O14939 whole entry): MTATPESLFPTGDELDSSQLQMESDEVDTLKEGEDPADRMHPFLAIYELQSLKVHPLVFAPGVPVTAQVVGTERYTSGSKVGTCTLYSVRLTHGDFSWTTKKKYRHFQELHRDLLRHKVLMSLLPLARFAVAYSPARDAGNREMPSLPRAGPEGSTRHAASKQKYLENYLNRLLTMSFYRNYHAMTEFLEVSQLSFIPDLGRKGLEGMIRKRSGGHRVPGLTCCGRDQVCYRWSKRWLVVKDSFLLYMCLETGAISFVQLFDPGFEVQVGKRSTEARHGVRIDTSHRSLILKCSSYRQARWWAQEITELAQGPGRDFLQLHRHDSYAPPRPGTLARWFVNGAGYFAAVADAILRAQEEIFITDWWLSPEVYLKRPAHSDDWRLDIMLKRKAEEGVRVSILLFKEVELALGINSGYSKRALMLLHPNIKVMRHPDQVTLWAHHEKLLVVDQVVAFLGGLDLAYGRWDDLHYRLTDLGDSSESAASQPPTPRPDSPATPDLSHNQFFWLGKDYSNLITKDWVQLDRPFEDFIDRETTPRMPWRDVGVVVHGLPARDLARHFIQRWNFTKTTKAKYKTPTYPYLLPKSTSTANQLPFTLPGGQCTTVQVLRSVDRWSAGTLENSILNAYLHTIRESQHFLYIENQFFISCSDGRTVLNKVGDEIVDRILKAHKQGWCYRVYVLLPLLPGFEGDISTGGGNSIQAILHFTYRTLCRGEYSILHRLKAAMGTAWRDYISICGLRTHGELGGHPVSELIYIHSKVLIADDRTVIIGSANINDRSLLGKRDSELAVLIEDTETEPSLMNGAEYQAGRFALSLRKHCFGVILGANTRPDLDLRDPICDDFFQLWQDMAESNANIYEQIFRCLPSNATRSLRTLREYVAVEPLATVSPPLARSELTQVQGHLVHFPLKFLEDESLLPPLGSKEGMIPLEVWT
Sequence of D(2) dopamine receptor (P14416 whole entry): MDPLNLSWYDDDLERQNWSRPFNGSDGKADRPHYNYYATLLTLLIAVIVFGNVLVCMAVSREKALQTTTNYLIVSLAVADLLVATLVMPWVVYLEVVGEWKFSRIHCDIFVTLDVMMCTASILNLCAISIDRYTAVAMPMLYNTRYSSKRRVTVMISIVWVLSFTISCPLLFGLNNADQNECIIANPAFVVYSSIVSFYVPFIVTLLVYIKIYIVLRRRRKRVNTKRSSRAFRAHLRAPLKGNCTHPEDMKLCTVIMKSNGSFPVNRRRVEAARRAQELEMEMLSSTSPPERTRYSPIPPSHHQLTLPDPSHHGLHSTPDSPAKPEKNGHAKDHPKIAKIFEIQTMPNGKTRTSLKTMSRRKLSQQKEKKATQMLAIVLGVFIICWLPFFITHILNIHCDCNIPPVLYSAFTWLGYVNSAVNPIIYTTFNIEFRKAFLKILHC

SMILES | IC50 [1] [nM] | Ratio IC50 [2] | IC50 [3] [nM] | IC50 [4] [nM] | Ratio IC50 [5]
CC1CC(n2c(=O)[nH]c3ccccc32)CCN1CCNC(=O)c1ccc(F)cc1 (stereo not drawn) | 636 | 11.5 | – | – | –
O=C(NCCN1CCC(n2c(=O)[nH]c3ccccc32)C(F)C1)c1ccc(F)c(F)c1 (stereo not drawn) | 21 | 4.7 | > 10000 | – | –
O=C(NCCN1CC2CC(n3c(=O)[nH]c4ccccc43)CC2C1)c1ccc2ccccc2c1 (stereo not drawn) | 244 | 7.3 | – | – | –
O=C(NCCN1CC2CC(n3c(=O)[nH]c4ccccc43)CC2C1)c1ccc(F)cc1 (stereo not drawn) | 870 | 4 | – | 3570 | –
O=C(NCCN1CC2CC(n3c(=O)[nH]c4ccccc43)CC2C1)c1ccc(Br)cc1 (stereo not drawn) | 468 | 5.5 | – | – | –
O=C(NCCN1CC2CC(n3c(=O)[nH]c4ccccc43)CC2C1)c1cc2cc(F)ccc2[nH]1 (stereo not drawn) | 230 | 5.4 | – | 1240 | –
O=C(NCCN1CC2CC(n3c(=O)[nH]c4ccccc43)CC2C1)c1cc2ccccc2[nH]1 (stereo not drawn) | 72 | 3 | – | 220 | –
O=C(NCCN1CC2CC(n3c(=O)[nH]c4ccccc43)CC2C1)c1ccc(F)c(F)c1 (stereo not drawn) | 820 | 3.9 | – | 3250 | –
CC(CNC(=O)c1ccc2ccccc2c1)N1CCC2(CC1)C(=O)NCN2c1ccccc1 (racemic) | 315 | – | – | 64 | 5
CC(CNC(=O)c1ccc(F)cc1)N1CCC2(CC1)C(=O)NCN2c1ccccc1 (racemic) | 1490 | – | – | 290 | 5
CC(CNC(=O)c1ccc(Br)cc1)N1CCC2(CC1)C(=O)NCN2c1ccccc1 (racemic) | 230 | – | – | 120 | 2
CC(CNC(=O)c1cc2cc(F)ccc2[nH]1)N1CCC2(CC1)C(=O)NCN2c1ccccc1 (racemic) | 35 | – | – | 18 | 2
CC(CNC(=O)c1cc2ccccc2[nH]1)N1CCC2(CC1)C(=O)NCN2c1ccccc1 (racemic) | 21 | – | – | 6 | 3
CC(CNC(=O)c1ccc(F)c(F)c1)N1CCC2(CC1)C(=O)NCN2c1ccccc1 (racemic) | 1080 | – | – | 17 | 63
CC1CC(n2c(=O)[nH]c3ccccc32)CCN1CCNC(=O)[C@@H]1C[C@H]1c1ccccc1 (relative stereo) | 115 | 24 | – | – | –
O=C(NCCN1CC2CC(n3c(=O)[nH]c4ccccc43)CC2C1)[C@@H]1C[C@H]1c1ccccc1 (relative stereo) | 1080 | – | – | 115 | –
